The values below come from PMC3350218 (Journal of Medicinal Chemistry, 2012).

By EC50 is commonly meant the concentration needed to bring the measured effect to its halfway point. The Papp A→B is how fast a substance crosses the layer from the apical side. By Papp B→A is commonly meant the apparent permeability from the basolateral to the apical side of a cell layer. By Cmax is commonly meant the maximum level reached in the sampled fluid or tissue. Broadly, the AUC(0-t) is the area under the concentration-time curve up to a stated or last time point. For orientation: Vd means the apparent volume that relates the amount in the body to the concentration in plasma or blood. Read a low Vd as little distribution into tissue. The clearance is a measure of how efficiently the substance is removed, as volume per time. A low value points to a low capacity for elimination. In general, half-life refers to the time needed for the level to fall by half in the phase considered. Lower therefore signals rapid decline. The term bioavailability denotes the share of a dose that reaches the circulation, judged against a reference dose that is usually intravenous. By Tmax is commonly meant the time from dosing to the highest level.

One data set deals with P. falciparum strain W2. Briefly: Antiplasmodial proliferation inhibition assay, 384-well, SYBR Green. The format is cell-based, Plasmodium falciparum. A digest of the protocol:
(§1)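 P. falciparum was grown in O+ erythrocytes and tested in serum-free medium with 0.5% Albumax II. Test compound ran as a 12-point half-log series, top final 10 μM, at 0.3% parasitemia and 2.5% hematocrit, 72 h, 37 °C, low-oxygen gas. Saponin/Triton lysis buffer with SYBR Green was added (24 h, 25 °C), then fluorescence read at 485/530 nm. […] EC50 came from logistic fit, with at least duplicate plates.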

For another data set, the system named is P. falciparum. Briefly: Antiplasmodial activity as quoted in text. The format is cell-based, Plasmodium falciparum. The conditions noted are these: for loss/decrease of potency: relative to parent compound (17: 8-methyl; 32: lactam vs 31); for EC50: Plasmodium falciparum, read-out: antiplasmodial activity EC50; for improvement in potency: on 8,8-dimethyl substitution (33 vs 32; 35 vs 31). The essentials:
as §1

The test system of another data set is Caco-2. Briefly: Caco-2 permeability assay. The conditions noted are these: for Caco-2 A–B: apical to basolateral; for Caco-2 B–A: basolateral to apical. The format is in vitro ADME. (Caco-2 cells form a polarised layer with tight junctions and transporters.)
The next data set deals with Plasmodium berghei. Briefly: Plasmodium berghei mouse survival model. The conditions noted are these: for survival (average lifespan after infection): untreated control 6–7 days. The format is in vivo, Plasmodium berghei (NMRI mice). A digest of the protocol:
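Female NMRI mice (20–22 g), three per group, were infected IV on day 0 with 2 × 10^7 P. berghei GFP ANKA-parasitised erythrocytes. Test compound in 75% PEG300/25% D5W was given orally at 10 mL/kg, either once at 24 h or daily at 24, 48 and 72 h. Parasitemia was measured by flow cytometry at 72 h or 96 h, as % reduction versus untreated controls. Survival was followed to day 30, and cure meant parasite-free survival to day 30.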

The nature of data set [1]: Caco-2 permeability assay. The conditions noted are these: human, Caco-2. The format is in vitro ADME.
A short description of the next data set: Rat snapshot PK. The format is in vivo.
Data set [2] in a line: In vivo pharmacokinetics in mice. The conditions noted are these: mouse, plasma.
The nature of data set [3]: Rat full PK / dose escalation PK. The conditions noted are these: rat PO, 30 mg/kg vs 10 mg/kg. The format is in vivo.
The next data set concerns P. falciparum strain 3D7. Briefly: Antiplasmodial proliferation inhibition assay, 384-well, SYBR Green. The format is cell-based. The conditions noted are these: Plasmodium falciparum, 3D7, read-out: P. falciparum strain EC50 3D7. The essentials: as §1
Data set [4] in a line: Metabolic stability in mouse liver microsomes. The format is in vitro ADME. The conditions noted are these: Table 2. Background: Liver microsomes are vesicles of endoplasmic reticulum, rich in cytochrome P450 enzymes.
The nature of a further data set: PAMPA assay. The format is in vitro ADME. The conditions noted are these: Table 3. (In general: In PAMPA a lipid-coated filter parts donor from acceptor wells.)
The mark [5] stands for this setting: read-out: P. falciparum strain EC50 W2, Table 1, means of two experiments, 72 h incubation.
Setting [6] is: Wistar, rat, plasma, po, 20 mg/kg.

Like-named read-outs stand apart in the source and are kept apart here.

For the compound “(R)-2-Amino-1-(3-(4-chloro-3-fluorophenylamino)-2-(4-fluorophenyl)-8-methyl-5,6-dihydroimidazo[1,2-a]pyrazin-7(8H)-yl)ethanone [Compound 18]”, in the data set on P. falciparum strain W2 (setting [5]), the EC50 came to 0.029 ± 0.003 µM.

For the compound `Cc1ccc(Nc2c(-c3ccc(F)cc3)nc3n2CC(=O)NC3)cc1` [Compound 32, 2-(4-Fluorophenyl)-3-(p-tolylamino)-7,8-dihydroimidazo[1,2-a]pyrazin-6(5H)-one], the loss/decrease of potency in the data set with P. falciparum is given as ~7 fold. Moreover, in the data set with Caco-2, the “Caco-2 A–B” value is given as 15 cm/s ×10^6 and the “Caco-2 B–A” value is on record as 14.37 cm/s ×10^6.

For `CC1(C)c2nc(-c3ccc(F)cc3)c(Nc3ccc(F)c(F)c3)n2CCN1C(=O)CN` [Compound 24, 2-Amino-1-(3-((3,4-difluorophenyl)amino)-2-(4-fluorophenyl)-8,8-dimethyl-5,6-dihydroimidazo[1,2-a]pyrazin-7(8H)-yl)ethanone], in the data set on Caco-2, the “Caco-2 A–B” value was determined as 0.61 cm/s ×10^6 and the “Caco-2 B–A” value was 1.3 cm/s ×10^6. The “activity (average parasitemia reduction)” value with Plasmodium berghei (1 × 30 mg/kg oral, 30 mg/kg) was > 99%.

In data set [1], `NCC(=O)N1CCn2c(nc(-c3ccc(F)cc3)c2Nc2ccc(F)cc2)C1` [Compound 15] gave a Papp A→B of 0.7 ×10⁻⁶ cm/s and a Papp B→A of 2.55 ×10⁻⁶ cm/s.

Regarding “2-Amino-1-(3-(4-chloro-3-fluorophenylamino)-2-(4-fluorophenyl)-8,8-dimethyl-5,6-dihydroimidazo[1,2-a]pyrazin-7(8H)-yl)ethanone [Compound 21]”, the EC50 with P. falciparum strain W2 (setting [5]) was 0.024 ± 0.001 µM.

Consider `Cc1ccc(Nc2c(-c3ccc(F)cc3)nc3n2CCNC3(C)C)cc1` [Compound 35, 2-(4-Fluorophenyl)-8,8-dimethyl-N-p-tolyl-5,6,7,8-tetrahydroimidazo[1,2-a]pyrazin-3-amine], for which, in the data set with P. falciparum, the EC50 is ~0.01 µM and the improvement in potency was ~10 fold. Also, in the data set on Caco-2, the “Caco-2 A–B” value is 15.56 cm/s ×10^6 and the “Caco-2 B–A” value is listed as 6.96 cm/s ×10^6.

Regarding `CC(C)(N)C(=O)N1CCn2c(nc(-c3ccc(F)cc3)c2Nc2ccc(F)cc2)C1(C)C` [Compound 28, 2-Amino-1-(2-(4-fluorophenyl)-3-(4-fluorophenylamino)-8,8-dimethyl-5,6-dihydroimidazo[1,2-a]pyrazin-7(8H)-yl)-2-methylpropan-1-one], in the data set on Caco-2, the “Caco-2 A–B” value came out at 1.2 cm/s ×10^6 and the “Caco-2 B–A” value was determined as 0.97 cm/s ×10^6.

Regarding “(S)-2-Amino-1-(3-(4-chloro-3-fluorophenylamino)-2-(4-fluorophenyl)-8-isopropyl-5,6-dihydroimidazo[1,2-a]pyrazin-7(8H)-yl)ethanone [Compound 19]”, in the data set on P. falciparum strain W2 (setting [5]), the EC50 was determined as 0.47 ± 0.13 µM.

The compound `Cc1ccc(Nc2c(-c3ccc(F)cc3)nc3n2CC(=O)NC3(C)C)cc1` [Compound 33, 2-(4-Fluorophenyl)-8,8-dimethyl-3-(p-tolylamino)-7,8-dihydroimidazo[1,2-a]pyrazin-6(5H)-one] returned an improvement in potency with P. falciparum of 7 fold.

Consider “(R)-2-Amino-1-(3-(4-chloro-3-fluorophenylamino)-2-(4-fluorophenyl)-8-isopropyl-5,6-dihydroimidazo[1,2-a]pyrazin-7(8H)-yl)ethanone [Compound 20]”, for which the half-maximal effective concentration (EC50) in the data set with P. falciparum strain W2 (setting [5]) is 0.202 ± 0.038 µM.

For the compound `Cc1ccc(Nc2c(-c3ccc(F)cc3)nc3n2CCN(C(=O)C(C)(C)N)C3(C)C)cc1` [Compound 29, 2-Amino-1-(2-(4-fluorophenyl)-8,8-dimethyl-3-(p-tolylamino)-5,6-dihydroimidazo[1,2-a]pyrazin-7(8H)-yl)-2-methylpropan-1-one], in the data set on Caco-2, the “Caco-2 A–B” value stood at 3.5 cm/s ×10^6 and the “Caco-2 B–A” value turned out to be 2.37 cm/s ×10^6. For the same compound, the “in vivo exposure in rat” value in “Rat snapshot PK” (oral, rat snapshot PK) was “did not exhibit any in vivo exposure”. The “activity (average parasitemia reduction)” value in the data set on Plasmodium berghei (1 × 30 mg/kg oral, 30 mg/kg) is recorded as > 99%. The “survival (average lifespan after infection)” value (“survival” below) in the data set with Plasmodium berghei (3 × 30 mg/kg oral) was 18.0 days.

As for `CC1(C)c2nc(-c3ccc(F)cc3)c(Nc3ccc(F)cc3)n2CCN1C(=O)CN` [Compound 22, 2-Amino-1-(2-(4-fluorophenyl)-3-(4-fluorophenylamino)-8,8-dimethyl-5,6-dihydroimidazo[1,2-a]pyrazin-7(8H)-yl)ethanone], in the data set with Caco-2, the “Caco-2 A–B” value was determined as 1.26 cm/s ×10^6 and the “Caco-2 B–A” value was determined as 2.99 cm/s ×10^6. In [2] (oral, 2 mg/kg), the Cmax is ~75 nM. For the same compound, in data set [3], the “increase in AUC” value came to 7 fold and the increase in bioavailability is 2 fold. Further, the “activity (average parasitemia reduction)” value with Plasmodium berghei (1 × 30 mg/kg oral, 30 mg/kg) is recorded as > 99%. Also, in the data set with Plasmodium berghei (compound 22 vs compound 1), the “efficacy of substituted vs unsubstituted piperazine core (ED99)” value was ~10 fold.

`Cc1ccc(Nc2c(-c3ccc(F)cc3)nc3n2CCNC3)cc1` [Compound 31, 2-(4-Fluorophenyl)-N-(p-tolyl)-5,6,7,8-tetrahydroimidazo[1,2-a]pyrazin-3-amine]: the EC50 in the data set on P. falciparum was in the range of 0.16 to 0.4 µM. Besides, in the data set on Caco-2, the “Caco-2 A–B” value is recorded as 8.2 cm/s ×10^6 and the “Caco-2 B–A” value is on record as 2.36 cm/s ×10^6.

As to `CC(C)(N)C(=O)N1CCn2c(nc(-c3ccc(F)cc3)c2Nc2ccc(F)cc2)C1` [Compound 27, 2-Amino-1-(2-(4-fluorophenyl)-3-((4-fluorophenyl)amino)-5,6-dihydroimidazo[1,2-a]pyrazin-7(8H)-yl)-2-methylpropan-1-one], in [1], the apparent permeability from apical to basolateral (Papp A→B) was 3.05 ×10⁻⁶ cm/s and the Papp B→A was found to be 8.38 ×10⁻⁶ cm/s.

Consider `CC1(C)NC(=O)Cn2c1nc(-c1ccc(F)cc1)c2Nc1ccc(Cl)c(F)c1` [Compound 34, 3-(4-Chloro-3-fluorophenylamino)-2-(4-fluorophenyl)-8,8-dimethyl-7,8-dihydro imidazo[1,2-a]pyrazin-6(5H)-one], for which the EC50 in the data set on P. falciparum strain 3D7 came out at 0.036 ± 0.002 µM. The concentration for a half-maximal effect (EC50) in the data set with P. falciparum strain W2 (Plasmodium falciparum, W2, read-out: P. falciparum strain EC50 W2) was found to be 0.065 ± 0.003 µM. Also, the “mouse microsome hepatic extraction ratio” value in data set [4] is recorded as 0.61. In “PAMPA assay”, the “PAMPA, measured as percentage absorbed” value came to 97.1%. In data set [1], this compound came in with an apparent permeability from apical to basolateral (Papp A→B) of 3.22 ×10⁻⁶ cm/s and a Papp B→A of 3.35 ×10⁻⁶ cm/s. In data set [2] (male, Balb/c, iv, 5 mg/kg), this compound showed an AUC(0-t) of 16.5 µM·h, a Vd of 2.7 L/kg, a clearance of 12.5 mL/min/kg and a half-life of 2.8 h. In addition, in [2] (male, Balb/c, oral, 20 mg/kg), the bioavailability turned out to be 77%. Besides, in data set [2] (male, Balb/c, po, 20 mg/kg), the AUC(0-t) stood at 50.6 µM·h, the peak level (Cmax) was 3650 nM, the Tmax was 1 h and the half-life was 2.71 h. Further, the “AUC(0–5 h)/dose” value in the data set “Rat snapshot PK” (PO, Wistar rat) is reported as 5.07 (min·μg/mL)/(mg/kg). In “Rat snapshot PK” (setting [6]), this compound had an AUC(0-t) of 2.1 µM·h and a Cmax of 504 nM. In addition, in the data set with Plasmodium berghei (1 × 30 mg/kg oral), the “activity (average parasitemia reduction)” value is 47.0% and the “survival” value came out at 6.3 days. In addition, in the data set with Plasmodium berghei (1 × 100 mg/kg oral), the “activity (average parasitemia reduction)” value turned out to be 97.0% and the “survival” value turned out to be 6.7 days. In the data set with Plasmodium berghei (3 × 30 mg/kg oral), the “activity (average parasitemia reduction)” value is 66.0% and the “survival” value is 7.0 days.

For the compound “(S)-2-Amino-1-(3-(4-chloro-3-fluorophenylamino)-2-(4-fluorophenyl)-8-methyl-5,6-dihydroimidazo[1,2-a]pyrazin-7(8H)-yl)ethanone [Compound 17]”, the EC50 in the data set on P. falciparum strain W2 (setting [5]) turned out to be 0.024 ± 0.001 µM. For the same compound, the loss/decrease of potency in the data set with P. falciparum amounted to 10 fold.
